One data set concerns OVCAR-8. Kind of data set: Growth inhibition of human OVCAR8 cells at 10 uM relative to control. Format: functional. Conditions: read-out: GI. The method in brief: (§1)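 Each cell line in a 60-line human tumour panel exposed to one 10 μM concentration. Growth inhibition percentage computed as 100 minus the percentage activity relative to control.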
For the next data set, the system named is HCC 2998. Kind of data set: Growth inhibition of human HCC2998 cells at 10 uM relative to control. The settings on record: read-out: GI. Format: functional. In short, it runs like this: as §1
For another data set, the system named is UACC-62. The experiment in a line: Growth inhibition of human UACC62 cells at 10 uM relative to control. Conditions: read-out: GI. It is filed as functional. The method in brief:
(§2)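 Single-dose screen across the 60-cell-line human tumor panel at 10 μM. Growth inhibition is reported as a percentage, taken as 100 minus the % growth relative to untreated control.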

The next data set concerns SF-539. Kind of data set: Growth inhibition of human SF539 cells at 10 uM relative to control. Conditions: read-out: GI. Format: functional. The method in brief:
as §1

In another data set the test system is EKVX. The experiment in a line: Growth inhibition of human EKVX cells at 10 uM relative to control. It is filed as functional. The settings on record: read-out: GI. In short, it runs like this: as §1
Data set [1] can be described thus: Growth inhibition of human Hs 578T cells at 10 uM relative to control. Conditions: read-out: GI. It is filed as functional. In short, it runs like this:
as §1

A further data set concerns HT-29. The experiment in a line: Growth inhibition of human HT-29 cells at 10 uM relative to control. It is filed as functional. The settings on record: read-out: GI. In short, it runs like this: as §1
A further data set has as its system NCI-H23. Kind of data set: Growth inhibition of human NCI-H23 cells at 10 uM relative to control. Format: functional. The settings on record: read-out: GI. The method in brief:
as §1

Another data set deals with MOLT-4. The experiment in a line: Growth inhibition of human MOLT4 cells at 10 uM relative to control. It is filed as functional. The settings on record: read-out: GI. In short, it runs like this: as §1
A further data set deals with SF-295. Kind of data set: Growth inhibition of human SF295 cells at 10 uM relative to control. Format: functional. The settings on record: read-out: GI. In short, it runs like this: as §1
A further data set has as its system NCI-H226. Kind of data set: Growth inhibition of human NCI-H226 cells at 10 uM relative to control. The settings on record: read-out: GI. Format: functional. The method in brief: as §1
A further data set has as its system SNB-75. Kind of data set: Growth inhibition of human SNB75 cells at 10 uM relative to control. It is filed as functional. Conditions: read-out: GI. In short, it runs like this:
as §2

In a further data set the test system is SNB-19. Kind of data set: Growth inhibition of human SNB19 cells at 10 uM relative to control. It is filed as functional. The settings on record: read-out: GI. The method in brief: as §2
The next data set relates to UO-31. Kind of data set: Growth inhibition of human UO31 cells at 10 uM relative to control. Format: functional. Conditions: read-out: GI. In short, it runs like this:
as §2

Another data set concerns U-251. Kind of data set: Growth inhibition of human U251 cells at 10 uM relative to control. It is filed as functional. The settings on record: read-out: GI. The method in brief:
as §2

Another data set has as its system NCI-H522. The experiment in a line: Growth inhibition of human NCI-H522 cells at 10 uM relative to control. Format: functional. The settings on record: read-out: GI. The method in brief: as §1
A further data set has as its system A498. Kind of data set: Growth inhibition of human A498 cells at 10 uM relative to control. Format: functional. Conditions: read-out: GI. The method in brief: as §1
In another data set the test system is RPMI-8226. Kind of data set: Growth inhibition of human RPMI8226 cells at 10 uM relative to control. Format: functional. Conditions: read-out: GI. In short, it runs like this: as §1
The subject of a further data set is HL-60(TB). The experiment in a line: Growth inhibition of human HL-60(TB) cells at 10 uM relative to control. Format: functional. Conditions: read-out: GI. The method in brief: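 Single-dose screen at 10 μM across the 60-cell-line tumour panel. Percent growth inhibition = 100 minus percent growth activity relative to untreated control.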
The subject of another data set is CAKI-1. Kind of data set: Growth inhibition of human CAKI-1 cells at 10 uM relative to control. The settings on record: read-out: GI. Format: functional. The method in brief: as §1
The next data set has as its system A549. The experiment in a line: Growth inhibition of human A549 cells at 10 uM relative to control. Format: functional. The settings on record: read-out: GI. The method in brief:
as §1

The subject of a further data set is CCRF-CEM. Kind of data set: Growth inhibition of human CCRF-CEM cells at 10 uM relative to control. It is filed as functional. Conditions: read-out: GI. In short, it runs like this:
as §1

Another data set has as its system HCT-116. Kind of data set: Growth inhibition of human HCT116 cells at 10 uM relative to control. Format: functional. The settings on record: read-out: GI. The method in brief:
as §1

For a further data set, the system named is K562. The experiment in a line: Growth inhibition of human K562 cells at 10 uM relative to control. Format: functional. Conditions: read-out: GI. In short, it runs like this: as §1
The next data set relates to PC-3. Kind of data set: Growth inhibition of human PC3 cells at 10 uM relative to control. It is filed as functional. The settings on record: read-out: GI. The method in brief: as §1
For the next data set, the system named is SK-MEL-28. Kind of data set: Growth inhibition of human SK-MEL-28 cells at 10 uM relative to control. Format: functional. The settings on record: read-out: GI. The method in brief: as §1
For data set [2], the system named is Mus musculus. Kind of data set: Anticonvulsant activity in mouse assessed as protection against pentylenetetrazol-induced seizure at 1 mmol/kg, ip administered 30 min prior to pentylenetetrazol-challenge measured after 60 mins relative to control. It is filed as functional.
Data set [3] concerns Mus musculus. The experiment in a line: Anticonvulsant activity in mouse assessed as protection against maximal electroshock-induced seizure at 1 mmol/kg, ip administered 30 min prior to maximal electroshock-challenge measured after 60 mins relative to control. Format: functional. A general note: The maximal electroshock test induces tonic seizures with an electrical stimulus.

The subject of data set [4] is Mus musculus. Kind of data set: Anticonvulsant activity in mouse assessed as protection against strychnine-induced seizure at 1 mmol/kg, ip administered 30 min prior to strychnine-challenge measured after 60 mins relative to control. It is filed as functional.
Data set [5] has as its system Mus musculus. Kind of data set: Anticonvulsant activity in ip dosed mouse assessed as protection against pentylenetetrazol-induced seizure administered 30 min prior to pentylenetetrazol-challenge measured after 60 mins. Format: functional. The method in brief:
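Mice received several doses for quantification. ED50 taken as the dose protecting 50% of mice against pentylenetetrazol-induced seizures.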

Data set [6] is described as follows: Therapeutic index, ratio of LD50 for mouse to ED50 for pentylenetetrazol-induced seizure in mouse. It is filed as organism-based. Conditions: in vivo, read-out: Ratio LD50/ED50. The method in brief: (§3)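 In mice, LD50 is the dose causing 50% mortality. ED50 is the dose protecting 50% of mice against pentylenetetrazole-induced seizures. Therapeutic index = LD50/ED50.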

For data set [7], the system named is Mus musculus. The experiment in a line: Anticonvulsant activity in mouse assessed as protection against picrotoxin-induced seizure at 1 mmol/kg, ip administered 30 min prior to picrotoxin-challenge measured after 60 mins relative to control. Format: functional.
The species named for data set [8] is Mus musculus. Kind of data set: Protective index, ratio of TD50 for mouse to ED50 for pentylenetetrazol-induced seizure in mouse. It is filed as functional. The method in brief: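 Mice. Index is TD50/ED50. TD50 is the dose causing minimal neurological toxicity in 50% of mice in the Chimney test. ED50 is the dose protecting 50% of mice against pentylenetetrazole-induced seizures. Both are estimated from testing at several doses.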

A short description of data set [9]: Neurotoxicity in ip dosed mouse assessed as impaired motor coordination administered 30 mins prior to test by chimney test. It is filed as toxicity, organism-based. The settings on record: in vivo. In short, it runs like this:
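Mice, Chimney test. TD50 is the dose that produces minimal neurological toxicity (impaired motor coordination) in 50% of animals, estimated from testing at several doses.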

A short description of data set [10]: Toxicity in ip dose mouse assessed as mortality. It is filed as organism-based. The settings on record: in vivo. The method in brief:
as §3

Consider five molecules from ChEMBL document CHEMBL1955778, “Design and synthesis of novel 7-aminoquinazoline derivatives: antitumor and anticonvulsant activities” (Bioorg Med Chem Lett, 2012).

One may read the ED50 as the dose that gives a 50% effect, or the effect in half of the subjects. A word on the TD50: it is the 50% point of the dose-response relation for the toxic effect studied. As a reminder, the LD50 is the dose at which mortality reaches 50%.

As to `Cc1ccccc1-n1c(C)nc2cc(NS(=O)(=O)c3ccccc3)ccc2c1=O`, the inhibition of growth at 10 µM in the data set with OVCAR-8 came out at 5.4%; in the data set on HCC 2998 it was 4%; in the data set with UACC-62, 9%; with SF-539, 4%; in the data set on EKVX, 14.3%; in data set [1], 3.2%. The inhibition of growth at 10 µM in the data set with HT-29 came to 3%; in the data set with NCI-H23 it was 5.2%; in the data set on MOLT-4, 12.2%; with SF-295, 9%; in the data set with NCI-H226, 2.5%; with SNB-75, 14.8%. Besides, the inhibition of growth at 10 µM was 4% in the data set with SNB-19; 13.6% in the data set with UO-31; 4% with U-251; 2.2% in the data set on NCI-H522; 8% in the data set on A498; 12% in the data set on RPMI-8226. The inhibition of growth at 10 µM in the data set with HL-60(TB) was determined as 4%; in the data set on CAKI-1, 4%; in the data set on A549, 5%; in the data set on CCRF-CEM, 13%; in the data set with HCT-116, 4%; in the data set on K562, 10%. Also, the inhibition of growth at 10 µM in the data set on PC-3 came out at 8%; in the data set with SK-MEL-28 it was 2.4%.
As to `Cc1ccccc1-n1c(C)nc2cc(/N=C/c3ccco3)ccc2c1=O`, the Activity with Mus musculus [2] turned out to be 0%; in the data set with Mus musculus [3] it was 50%; in the data set on Mus musculus [4], 0%.
In the case of `Cc1ccccc1-n1c(C)nc2cc(/N=C/c3ccc(F)cc3)ccc2c1=O`, the ED50 with Mus musculus [5] turned out to be 310 µmol/kg. In addition, the selectivity ratio in data set [6] was determined as 5.5. Moreover, the Activity was determined as 75% in the data set on Mus musculus [7], 100% in the data set with Mus musculus [2], 100% with Mus musculus [3] and 0% in the data set with Mus musculus [4]. For the same molecule, the “Ratio TD50/ED50” value in the data set filed under Mus musculus [8] came out at 3. For the same molecule, in data set [9], the TD50 at 0.5 h stood at 930 µmol/kg. Besides, the LD50 in data set [10] came to 1710 µmol/kg.
In the case of `Cc1ccccc1-n1c(C)nc2cc(-n3c(C)nc4ccccc4c3=O)ccc2c1=O`, the Activity with Mus musculus [7] came to 0%; in the data set with Mus musculus [2] it was 0%; in the data set on Mus musculus [3], 100%; with Mus musculus [4], 0%.
As to `Cc1ccc(S(=O)(=O)Nc2ccc3c(=O)n(-c4ccccc4C)c(C)nc3c2)cc1`, the results for the Activity in the data set on Mus musculus [2], in the data set on Mus musculus [3] and in the data set on Mus musculus [4] were 66%, 0% and 0%, respectively.
